Here are results for 93 compounds from PubChem BioAssay AID449763 (Sanford-Burnham Center for Chemical Genomics, 2010).

About 1,100 (0.33%) of roughly 330,000 compounds were called active. Shown is part of a subset that was picked to be rich in actives. Values without a mark were called inactive.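 How the source made its calls: active means at 10 µM dose, activation of 40% or more, normalized to positive control; inactive means the rest.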

A short description of this experiment: activators of apoptotic CHOP UPR arm, primary screen, cell-based, CHO-CHOP luciferase reporter, luminescence, uHTS (AID 449763).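 Further: 100% = tunicamycin at 10 µg/mL and 0% = DMSO alone.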 Particulars: at 10 µM, stronger effect = higher value, percent of tunicamycin response over DMSO baseline. Put shortly: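 Test system: CHO-CHOP cells, stable luciferase reporter of PERK-eIF2a-CHOP signalling | Quantity: 500 CHO-CHOP cells per well | Buffer or medium: F12 plus 10% serum | Compound dosing: 10 µM single point, 0.5% DMSO | Schedule: 6 h compound treatment, 37 °C | Signal: Luciferase luminescence | Control set: Tunicamycin high control, DMSO low control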
As for `Cc1ccc(C(=O)N/C(=C/c2ccc(-c3cccc([N+](=O)[O-])c3)o2)C(=O)NCCCN(C)C)cc1`, the activation was -0.289%.

For the compound `CCOc1cc(/C=N/NC(=O)c2ccc(CSc3nncn3C)cc2)ccc1OCC(=O)N1CCOCC1`, the activation is 0.857%.

On to `CC[C@H](C)C(=O)N[C@H]1CCCN1C(=O)/C=C/c1ccccc1`, for which the activation is -0.778%.

Regarding `O=C(NCCCO)/C(=C\C=C\c1ccccc1)NC(=O)c1ccccc1Cl`, the activation was 0.299%.

On to `COc1cc(NS(=O)(=O)c2ccc3ccccc3c2)c2ncccc2c1`, for which the activation was 409% (active).

Consider `COc1ccc(S(=O)(=O)NC(C)C(=O)N2CCCCCC2)cc1` (stereo not drawn), for which the activation is -2.32%.

Turning to `C=C(C)CNC(=S)Nc1ccc(S(=O)(=O)Nc2cnc3ccccc3n2)cc1`, the activation was -2.1%.

Turning to `Cc1cccc(NC(=O)CN2CCN(C(=O)C3CCN(C(=O)/C=C/c4ccccc4)CC3)CC2)c1C`, the activation was 0.754%.

`COc1ccc(C(=O)N2CCC(C(=O)Nc3ccc(C)cc3)CC2)cc1`: the activation is -0.572%.

On to `Cc1nn(CC(=O)NCC2CCCO2)c(=O)c2cc3ccccc3n12` (stereo not drawn), for which the activation was -0.347%.

For `Cc1ccccc1CN(c1ccc(C(=O)NCC2CCCO2)cc1)S(C)(=O)=O` (stereo not drawn), the activation was -1.43%.

Turning to `O=C(N/N=C\c1cc2c(cc1Cl)OCO2)c1ccc(Br)s1`, the activation is 51.5% (active).

On to `COC(=O)c1sccc1NN1C(=O)c2ccccc2C1=O`, for which the activation is -0.357%.

Take `Cc1cc(C)nc(SCC(=O)N(C)C)n1`: the activation is -0.00178%.

Turning to `Cc1cc(NC(=O)CS(=O)(=O)c2cn(C)c3ccccc23)no1`, the activation is 1.58%.

For the compound `CCCN(CCC)C(=S)Nc1cc(C(=O)OC)ccc1C(=O)OC`, the activation is 2.25%.

In the case of `CC1=CC(C)(C)NC(=S)N1c1ccccc1`, the activation was 0.0762%.

Turning to `COc1ccc(C(=O)NCC2CCCN2S(=O)(=O)c2cccs2)cc1OC` (stereo not drawn), the activation was 11.9%.

For `CCOc1ccc(Br)cc1CSC(=N)N`, the activation is 0.704%.

In the case of `NC(=O)C1CCN(C(=O)COc2ccc3c4c(c(=O)oc3c2)CCC4)CC1`, the activation was 1.77%.

Consider `COc1ccc(OC)c(Nc2nc(-c3ccc(O)c(O)c3)cs2)c1`, for which the activation was 74.3% (active).

For `Cc1ccc(-c2ccc(/C=C(\C#N)C(N)=S)o2)c([N+](=O)[O-])c1`, the activation is 3.33%.

On to `O=C(CSc1cccc2cccnc12)N/N=C/c1cccnc1`, for which the activation was 227% (active).

For `O=C(N/N=C/c1cccnc1)c1ccc(NC(=O)c2ccc(F)cc2)cc1`, the activation is 1.11%.

Regarding `C=CS(=O)c1sc(Cl)c(N2CCOCC2)c1[N+](=O)[O-]` (stereo not drawn), the activation was 97.2% (active).

Consider `O=C(NCc1ccco1)c1sc2cccc(F)c2c1Cl`, for which the activation is 2.12%.

Take `Cn1cccc1/C=N/NC(=O)c1ccc(OC(F)(F)C(F)F)cc1`: the activation is 2.77%.

Consider `O=C1/C(=C/c2ccc(F)cc2)SC(=S)N1NS(=O)(=O)c1ccccc1`, for which the activation was 0.174%.

Regarding `Cc1ccc(C2NC(=S)NC3=C2N2CCC3CC2)cc1` (stereo not drawn), the activation is -2.03%.

`COC(=O)c1ccc(C(=O)Nc2cc(Cl)ccc2Cl)cc1NC(=O)c1ccccc1C`: the activation is 49.7% (active).

Turning to `CCN(Cc1ccccc1)C(=O)CCS(=O)(=O)c1ccc2c(c1)oc(=O)n2C`, the activation was -2.75%.

As for `C=Cn1c(C(=O)O)ccc1-c1ccc(OC)cc1`, the activation is -1.21%.

In the case of `Nc1nc(COC(=O)CCC(=O)c2ccc(Cl)cc2)nc(Nc2ccccc2)n1`, the activation was 0.238%.

Turning to `COC(=O)c1c(NC(=O)CCN2CCOCC2)sc2c1CCCC2`, the activation is 0.577%.

With `COc1ccc(C(=O)CSc2nnnn2C)c(OC)c1`, the activation was 0.876%.

Regarding `C=CCNc1cnn(-c2ccc(C)cc2)c(=O)c1Cl`, the activation is 0.179%.

Turning to `CSc1ncc(Sc2ccccc2)c(C(=O)O)n1`, the activation was -0.159%.

In the case of `O=C(CN1CCN(S(=O)(=O)c2cc(Cl)ccc2Cl)CC1)c1ccc(O)c(O)c1`, the activation was 95.7% (active).

In the case of `CS(=O)(=O)c1ccc(C(=O)OCC(=O)NNC(=O)COc2ccc(Cl)cc2)cc1`, the activation is -0.907%.

As to `Cc1cccc(NC(=O)c2nc(S(=O)(=O)Cc3ccccc3)ncc2Cl)c1`, the activation was -9.27%.

Consider `O=C(Cc1ccccc1)NC(=S)Nc1ccc(N2CCCCC2)cc1`, for which the activation was 0.603%.

Take `COc1ccc(CN2CN(C(C)C)CSC2=S)cc1`: the activation was 0.456%.

For `CCCCC[C@H]1CN(C2CCCCC2)C(=O)[C@@H]1CC(=O)NCc1ccc(OC)cc1`, the activation is 0.258%.

On to `Cc1ccc(CN2CCN(c3ncccn3)CC2)c(C)c1`, for which the activation is 0.144%.

`CC(=O)Nc1ccc(Nc2ncnc3c2nnn3Cc2ccccc2Cl)cc1`: the activation is -0.872%.

As for `CCCc1cc(=S)n2c([nH]c3ccccc32)c1C#N`, the activation was 54.1% (active).

As for `Oc1c(CN2CCN(c3ccc(F)cc3)CC2)cc(Cl)c2cccnc12`, the activation was 415% (active).

Take `Cc1c(NC(=O)CSc2nnc(-c3cccnc3)n2N)c(=O)n(-c2ccccc2)n1C`: the activation was 0.658%.

As to `COc1ccc(Nc2cc(C)nc(-n3nc(C)cc3C)n2)cc1`, the activation is 62.8% (active).

In the case of `CC(=O)c1ccc(Oc2cc(C)nc(-n3nc(C)cc3C)n2)cc1`, the activation is -1.17%.

Regarding `O=C(c1cccs1)N1CCCC(c2nc(-c3ccc(F)cc3)no2)C1` (stereo not drawn), the activation was 1.93%.

Consider `COc1ccc(Cl)cc1S(=O)(=O)N1CCN(CC(=O)C(C)(C)C)CC1`, for which the activation was -1.27%.

`COc1ccc(-c2c(C(C)=O)c(C)nc3sc4c(=O)n(-c5ccc(C)cc5)nnc4c23)cc1`: the activation is -0.914%.

For `COc1ccc2c(c1OC)C(=O)OC2Nc1nc(-c2ccccc2)cs1` (stereo not drawn), the activation was 41.7% (active).

Turning to `CCOC(=O)CCNC(=O)N1CCCC(C(=O)c2ccccc2SC)C1` (stereo not drawn), the activation is 1.02%.

In the case of `Cc1c(CN2CCC(n3nccc3NC(=O)CCc3ccccc3)CC2)cnn1C`, the activation was 1.65%.

Take `Cc1cccc(Nc2nc3c(S(=O)(=O)c4ccccc4)nnn3c3ccccc23)c1C`: the activation is 145% (active).

In the case of `COc1ccc(C(=O)NC2CC(C)(C)NC(C)(C)C2)cc1OC`, the activation is 0.193%.

For the compound `O=C(Nc1c2c(nn1-c1ccccc1)CS(=O)(=O)C2)C1CCCC1`, the activation was -0.808%.

Consider `CCOC(=O)c1cnc(Nc2nc3ccccc3o2)nc1CSC(=S)N1CCCCC1`, for which the activation is 152% (active).

On to `CNc1nc(Nc2ccc(C)c(Cl)c2)nc(N)c1[N+](=O)[O-]`, for which the activation is 5.39%.

With `CC(C)CC(=O)N1CCC(O)(CS(=O)(=O)Cc2ccccc2)CC1`, the activation is -0.00639%.

As for `COCCOC(=O)c1c(C)oc2cc(Br)c(OCC(N)=O)cc12`, the activation was 0.018%.

For the compound `Cc1nc2sc3c(c2c(=O)n1NC(=O)CCl)CCCC3`, the activation is 1.06%.

Consider `CC(=O)NNC1=Nc2ccccc2N(C)C(C)C1` (stereo not drawn), for which the activation is 1.41%.

With `CCOc1cc(N2CCOCC2)c(OCC)cc1NC(=O)C1=NN(c2cccc(C)c2)C(=O)CC1`, the activation was 1.02%.

Consider `O=C(CCl)Nc1cccc(CP(=O)(c2ccccc2)c2ccccc2)c1`, for which the activation was 60.2% (active).

Take `Cc1ccc(Oc2cnn(-c3ccccc3)c(=O)c2Br)cc1`: the activation is 2.08%.

On to `O=C(NCCc1ccc(Cl)cc1)c1cccc(N2CCCC2=O)c1`, for which the activation is 54.4% (active).

For `CC1CCCCC1NC(=O)CSc1nnc(-c2ccncc2)n1CCCN(C)C` (stereo not drawn), the activation is -1.77%.

For the compound `OCCNc1nc(Nc2ccc(Cl)c(Cl)c2)nc2ccccc12`, the activation is 51.9% (active).

On to `COC(=O)c1ccc(C(=O)NC2CC(C)(C)Cc3c2cnn3-c2ccc(F)cc2)nc1` (stereo not drawn), for which the activation is 0.891%.

In the case of `COc1ccc(C(=O)NCC(=O)N/N=C/c2cccnc2)cc1`, the activation is 2.52%.

Take `Cc1ccc(S(=O)(=O)CCC(=O)OCc2ccccc2)cc1`: the activation is 0.112%.

In the case of `COc1ccccc1/C=N/N1CCN(Cc2ccccc2Cl)CC1`, the activation was -0.532%.

As for `Cc1onc(C(=O)NCc2ccc(F)cc2)c1[N+](=O)[O-]`, the activation was -0.611%.

As for `Nc1nc(CC(=O)CSc2ccc(Cl)cc2)nc(Nc2ccc(F)cc2)n1`, the activation is 42.4% (active).

As for `O=C(O)C1C2C=CC(C2)C1C(=O)NCc1ccccc1` (stereo not drawn), the activation was -1.58%.

With `O=C1CC(c2ccccc2)CC(O)=C1C=NCCN1CCOCC1` (stereo not drawn), the activation is -2.31%.

As to `COc1ccccc1N=C(C)C1=C(O)COC1=O`, the activation is -0.0733%.

On to `COc1ccc(/C=N/N=C2/C(=O)Nc3ccccc32)cc1O`, for which the activation was 10.4%.

Turning to `COc1cc(CC(=O)N/N=C/c2ccccc2)c([N+](=O)[O-])cc1OC`, the activation is 0.0789%.

`Cc1cc2c(cc1S(=O)(=O)NCc1ccc(Cl)cc1)OCC(=O)N2`: the activation was -0.754%.

For `O=C1C=C(c2cccc(Cl)c2)C[C@@H](c2ccc(F)cc2)C1`, the activation was -0.428%.

`CCOCCCn1c(NN)nc2ccccc2c1=O`: the activation was 1.17%.

As for `Cc1ccc(OCC(=O)Nc2ccc(NC(=O)c3cccs3)cc2)c(C)c1`, the activation is 0.176%.

Consider `O=C1Nc2cc(Cl)c(Cl)cc2N(O)N1c1ccccc1Cl`, for which the activation is 0.176%.

With `CC1(C)CCSC(/C=C/c2ccccc2)=N1`, the activation was 57.7% (active).

Regarding `Cc1cc(N/N=C\c2ccc(Br)cc2)nc(-n2nc(C)cc2C)n1`, the activation is 49.5% (active).

Turning to `Cc1ccc(C(C[N+](=O)[O-])c2c(C)cc3ccccn23)cc1` (stereo not drawn), the activation is -0.989%.

On to `COC(=O)c1cc(CNC(=O)CC(C)c2ccccc2)ccc1OC` (stereo not drawn), for which the activation was 2.14%.

As to `Clc1ccc(CN2CCCCCC2)cc1Cl`, the activation was 0.707%.

Turning to `Cc1ccc(-c2nnc(-c3ccc(NC(=O)c4cccs4)cc3)o2)cc1`, the activation is 325% (active).
